Key:
[1] = target: T1, Multidrug efflux pump subunit AcrB (Escherichia coli (strain K12)) (UniProt P31224); assay: Inhibition of AcrB in Escherichia coli BW25113 assessed as potentiation of levofloxacin induced antibacterial activity by measuring levofloxacin MIC at 128 ug/ml measured after 18 hrs by checkerboard titration method (reference value: 0.06 ug/ml); conditions: dose 128.0 µg/ml
T1 sequence (whole entry): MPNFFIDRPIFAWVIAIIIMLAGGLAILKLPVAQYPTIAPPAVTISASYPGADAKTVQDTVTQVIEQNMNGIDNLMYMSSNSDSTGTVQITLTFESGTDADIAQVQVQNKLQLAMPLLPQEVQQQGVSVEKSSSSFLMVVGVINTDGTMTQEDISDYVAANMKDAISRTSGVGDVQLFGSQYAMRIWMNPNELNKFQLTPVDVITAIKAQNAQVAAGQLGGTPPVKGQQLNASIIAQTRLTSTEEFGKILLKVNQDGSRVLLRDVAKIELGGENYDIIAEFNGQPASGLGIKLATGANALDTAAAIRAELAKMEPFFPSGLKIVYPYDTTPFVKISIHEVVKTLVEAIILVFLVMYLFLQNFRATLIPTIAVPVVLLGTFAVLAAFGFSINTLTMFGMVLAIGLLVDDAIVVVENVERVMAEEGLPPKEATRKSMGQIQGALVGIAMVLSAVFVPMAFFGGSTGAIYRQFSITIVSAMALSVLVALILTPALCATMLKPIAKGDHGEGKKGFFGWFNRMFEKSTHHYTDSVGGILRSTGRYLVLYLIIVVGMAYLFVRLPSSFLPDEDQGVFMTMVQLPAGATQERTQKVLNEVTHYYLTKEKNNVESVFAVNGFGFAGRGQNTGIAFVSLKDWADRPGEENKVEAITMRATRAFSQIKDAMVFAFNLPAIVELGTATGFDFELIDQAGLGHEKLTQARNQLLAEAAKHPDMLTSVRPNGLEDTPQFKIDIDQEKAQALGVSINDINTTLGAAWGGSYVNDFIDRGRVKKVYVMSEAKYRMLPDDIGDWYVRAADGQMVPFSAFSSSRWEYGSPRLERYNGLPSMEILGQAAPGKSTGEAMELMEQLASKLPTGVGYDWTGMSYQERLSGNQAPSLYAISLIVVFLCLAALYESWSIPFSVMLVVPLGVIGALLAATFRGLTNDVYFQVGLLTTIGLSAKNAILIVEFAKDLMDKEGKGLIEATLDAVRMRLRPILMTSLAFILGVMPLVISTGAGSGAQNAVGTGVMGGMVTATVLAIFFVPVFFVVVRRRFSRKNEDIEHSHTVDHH

[2] = target: T1, Multidrug efflux pump subunit AcrB (Escherichia coli (strain K12)); assay: Inhibition of AcrB in Escherichia coli BW25113 assessed as potentiation of rifampicin induced antibacterial activity by measuring rifampicin MIC at 16 ug/ml measured after 18 hrs by checkerboard titration method (reference value: 16 ug/ml); conditions: dose 16.0 µg/ml
[3] = target: T1, Multidrug efflux pump subunit AcrB (Escherichia coli (strain K12)); assay: Inhibition of AcrB in Escherichia coli BW25113 assessed as potentiation of chloramphenicol induced antibacterial activity by measuring chloramphenicol MIC at 32 ug/ml measured after 18 hrs by checkerboard titration method (reference value: 8 ug/ml); conditions: dose 32.0 µg/ml
[4] = Growth inhibition of Escherichia coli harboring AcrB deletion mutant at 64 ug/ml after 18 hrs by broth microdilution assay; conditions: dose 64 µg/ml
In short: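 MIC determined by 96-well broth microdilution in E. coli BW25113 expressing AcrB ((+)AcrB) and an isogenic acrB-deleted strain ((-)AcrB). Used to set the compound concentrations for synergy testing that produce no direct antibacterial effect.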

[5] = target: T1, Multidrug efflux pump subunit AcrB (Escherichia coli (strain K12)); assay: Inhibition of AcrB in Escherichia coli BW25113 assessed as potentiation of erythromycin induced antibacterial activity by measuring erythromycin MIC at 128 ug/ml measured after 18 hrs by checkerboard titration method (reference value: 64 ug/ml); conditions: dose 128.0 µg/ml
[6] = target: T1, Multidrug efflux pump subunit AcrB (Escherichia coli (strain K12)); assay: Inhibition of AcrB in Escherichia coli BW25113 assessed as potentiation of erythromycin induced antibacterial activity by measuring erythromycin MIC at 64 ug/ml measured after 18 hrs by checkerboard titration method (reference value: 64 ug/ml); conditions: dose 64.0 µg/ml
[7] = target: T1, Multidrug efflux pump subunit AcrB (Escherichia coli (strain K12)); assay: Inhibition of AcrB in Escherichia coli BW25113 assessed as potentiation of levofloxacin induced antibacterial activity by measuring levofloxacin MIC at 16 ug/ml measured after 18 hrs by checkerboard titration method (reference value: 0.06 ug/ml); conditions: dose 16.0 µg/ml
[8] = target: T1, Multidrug efflux pump subunit AcrB (Escherichia coli (strain K12)); assay: Inhibition of AcrB in Escherichia coli BW25113 assessed as potentiation of tetraphenylphosphonium induced antibacterial activity by measuring tetraphenylphosphonium MIC at 16 ug/ml measured after 18 hrs by checkerboard titration method (reference value: 1024 ug/ml); conditions: dose 16.0 µg/ml
[9] = target: T1, Multidrug efflux pump subunit AcrB (Escherichia coli (strain K12)); assay: Inhibition of AcrB in Escherichia coli BW25113 assessed as potentiation of erythromycin induced antibacterial activity by measuring erythromycin MIC at 16 ug/ml measured after 18 hrs by checkerboard titration method (reference value: 64 ug/ml); conditions: dose 16.0 µg/ml
[10] = target: T1, Multidrug efflux pump subunit AcrB (Escherichia coli (strain K12)); assay: Inhibition of AcrB in Escherichia coli BW25113 assessed as potentiation of tetraphenylphosphonium induced antibacterial activity by measuring tetraphenylphosphonium MIC at 32 ug/ml measured after 18 hrs by checkerboard titration method (reference value: 1024 ug/ml); conditions: dose 32.0 µg/ml
[11] = target: T1, Multidrug efflux pump subunit AcrB (Escherichia coli (strain K12)); assay: Inhibition of AcrB in Escherichia coli BW25113 assessed as potentiation of levofloxacin induced antibacterial activity by measuring levofloxacin MIC at 64 ug/ml measured after 18 hrs by checkerboard titration method (reference value: 0.06 ug/ml); conditions: dose 64.0 µg/ml
[12] = target: T1, Multidrug efflux pump subunit AcrB (Escherichia coli (strain K12)); assay: Inhibition of AcrB in Escherichia coli BW25113 assessed as potentiation of erythromycin induced antibacterial activity by measuring erythromycin MIC at 32 ug/ml measured after 18 hrs by checkerboard titration method (reference value: 64 ug/ml); conditions: dose 32.0 µg/ml
[13] = target: T1, Multidrug efflux pump subunit AcrB (Escherichia coli (strain K12)); assay: Inhibition of AcrB in Escherichia coli BW25113 assessed as potentiation of chloramphenicol induced antibacterial activity by measuring chloramphenicol MIC at 16 ug/ml measured after 18 hrs by checkerboard titration method (reference value: 8 ug/ml); conditions: dose 16.0 µg/ml
[14] = target: T1, Multidrug efflux pump subunit AcrB (Escherichia coli (strain K12)); assay: Inhibition of AcrB in Escherichia coli BW25113 assessed as potentiation of chloramphenicol induced antibacterial activity by measuring chloramphenicol MIC at 64 ug/ml measured after 18 hrs by checkerboard titration method (reference value: 8 ug/ml); conditions: dose 64.0 µg/ml
[15] = target: T1, Multidrug efflux pump subunit AcrB (Escherichia coli (strain K12)); assay: Inhibition of AcrB in Escherichia coli BW25113 assessed as potentiation of tetraphenylphosphonium induced antibacterial activity by measuring tetraphenylphosphonium MIC at 64 ug/ml measured after 18 hrs by checkerboard titration method (reference value: 1024 ug/ml); conditions: dose 64.0 µg/ml
[16] = target: T1, Multidrug efflux pump subunit AcrB (Escherichia coli (strain K12)); assay: Inhibition of AcrB in Escherichia coli BW25113 assessed as potentiation of chloramphenicol induced antibacterial activity by measuring chloramphenicol MIC at 128 ug/ml measured after 18 hrs by checkerboard titration method (reference value: 8 ug/ml); conditions: dose 128.0 µg/ml
[17] = target: T1, Multidrug efflux pump subunit AcrB (Escherichia coli (strain K12)); assay: Inhibition of AcrB in Escherichia coli BW25113 assessed as potentiation of rifampicin induced antibacterial activity by measuring rifampicin MIC at 32 ug/ml measured after 18 hrs by checkerboard titration method (reference value: 16 ug/ml); conditions: dose 32.0 µg/ml

SMILES | MIC [1] [µg/mL] | MIC [2] [µg/mL] | MIC [3] [µg/mL] | growth inhibition (GI) [4] | MIC [5] [µg/mL] | MIC [6] [µg/mL] | MIC [7] [µg/mL] | MIC [8] [µg/mL] | MIC [9] [µg/mL] | MIC [10] [µg/mL] | MIC [11] [µg/mL] | MIC [12] [µg/mL] | MIC [13] [µg/mL] | MIC [14] [µg/mL] | MIC [15] [µg/mL] | MIC [16] [µg/mL] | MIC [17] [µg/mL]
O=C(NCCc1ccc(O)c(O)c1)c1ccccc1O | 0.03 | 16 | 8 | Non-Toxic | 64 | 64 | 0.06 | 1020 | 64 | 1020 | 0.03 | 64 | 8 | 8 | 512 | 4 | 16
O=C(NCCc1ccc(O)c(O)c1)c1ccc(C(F)(F)F)cc1 | 0.03 | 16 | 8 | Non-Toxic | 64 | 64 | 0.06 | 1020 | 64 | 1020 | 0.06 | 64 | 8 | 8 | 1020 | 8 | 16
Cc1ccc(C(=O)NCCc2ccc(O)c(O)c2)cc1 | – | 16 | 8 | – | – | – | 0.06 | 1020 | 32 | 1020 | – | 16 | 8 | – | – | – | 16
Oc1ccc(CCCCc2ccc(Br)cc2)cc1O | 0.06 | 16 | 8 | Non-Toxic | 64 | 64 | 0.06 | 1020 | 64 | 1020 | 0.06 | 64 | 8 | 8 | 512 | 8 | 16
Nc1ccccc1C(=O)NCCc1ccc(O)c(O)c1 | 0.06 | 16 | 8 | Non-Toxic | 32 | 64 | 0.06 | 1020 | 64 | 1020 | 0.06 | 64 | 8 | 4 | 1020 | 4 | 16
O=C(NCCc1ccc(O)c(O)c1)c1ccc(O)c(O)c1 | 0.06 | 16 | 4 | Non-Toxic | 32 | 32 | 0.06 | 1020 | 64 | 512 | 0.06 | 32 | 4 | 2 | 512 | 2 | 16
Nc1cc(N)cc(C(=O)NCCc2ccc(O)c(O)c2)c1 | 0.06 | 16 | 8 | Non-Toxic | 32 | 32 | 0.06 | 512 | 64 | 512 | 0.06 | 32 | 8 | 8 | 512 | 8 | 16
O=C(NCCc1ccc(O)c(O)c1)c1ccc(Br)cc1 | 0.06 | 16 | 8 | Non-Toxic | 32 | 64 | 0.06 | 1020 | 64 | 1020 | 0.06 | 64 | 8 | 8 | 1020 | 8 | 16
Nc1ccc(C(=O)NCCc2ccc(O)c(O)c2)cc1 | 0.06 | 16 | 4 | Non-Toxic | 16 | 32 | 0.06 | 1020 | 64 | 1020 | 0.06 | 32 | 4 | 4 | 1020 | 2 | 16
C[C@H](Cc1ccc(O)c(O)c1)[C@@H](C)Cc1ccc(O)c(O)c1 [MASOPROCOL] | 0.03 | – | 8 | – | 64 | 64 | – | – | – | 1020 | 0.03 | 64 | – | 8 | 1020 | 4 | 16
Oc1ccc(CCCCCCc2ccc(O)c(O)c2)cc1O | 0.06 | 16 | 8 | Non-Toxic | 64 | 64 | 0.06 | – | 64 | 512 | 0.06 | 64 | 8 | 8 | 512 | 8 | 16
Oc1ccc(CCCCCc2ccc(O)c(O)c2)cc1O | 0.06 | 16 | 8 | – | 64 | 64 | 0.06 | 1020 | 64 | 1020 | 0.06 | 64 | 8 | 8 | 1020 | 8 | 16
